Compounds with a hit are over-represented: about 2.3% of the library has one in this group of screens.
TRPC6 act: mouse TRPC6 channel activation; HEK293-TRPC6 membrane potential dye fluorescence; active compounds read high; B-score at 10 µM; hit rate 0.13% among 310,000;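 active = B-score of the integrated fluorescence ratio above library mean plus 3 SD, and starting fluorescence ratio within library mean plus 5 SD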;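 note: higher score means more depolarization so channel activation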
TRPC4 PAM: TRPC4 (mouse) allosteric potentiation | B-score at 10 µM | Q9QUQ5 | HEK293 TRPC4beta/mu-opioid, DAMGO EC20, Fluo-4 Ca2+ flux; active compounds read high | hit rate 0.42% among 310,000;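 active = B-score of calcium response area above 5 SD of library B-scores, with initial fluorescence ratio within 5 SD of library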;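 note: B-score of integrated fluorescence ratio over time as area under calcium response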
Target sequence (Q9QUQ5 whole entry, looked up): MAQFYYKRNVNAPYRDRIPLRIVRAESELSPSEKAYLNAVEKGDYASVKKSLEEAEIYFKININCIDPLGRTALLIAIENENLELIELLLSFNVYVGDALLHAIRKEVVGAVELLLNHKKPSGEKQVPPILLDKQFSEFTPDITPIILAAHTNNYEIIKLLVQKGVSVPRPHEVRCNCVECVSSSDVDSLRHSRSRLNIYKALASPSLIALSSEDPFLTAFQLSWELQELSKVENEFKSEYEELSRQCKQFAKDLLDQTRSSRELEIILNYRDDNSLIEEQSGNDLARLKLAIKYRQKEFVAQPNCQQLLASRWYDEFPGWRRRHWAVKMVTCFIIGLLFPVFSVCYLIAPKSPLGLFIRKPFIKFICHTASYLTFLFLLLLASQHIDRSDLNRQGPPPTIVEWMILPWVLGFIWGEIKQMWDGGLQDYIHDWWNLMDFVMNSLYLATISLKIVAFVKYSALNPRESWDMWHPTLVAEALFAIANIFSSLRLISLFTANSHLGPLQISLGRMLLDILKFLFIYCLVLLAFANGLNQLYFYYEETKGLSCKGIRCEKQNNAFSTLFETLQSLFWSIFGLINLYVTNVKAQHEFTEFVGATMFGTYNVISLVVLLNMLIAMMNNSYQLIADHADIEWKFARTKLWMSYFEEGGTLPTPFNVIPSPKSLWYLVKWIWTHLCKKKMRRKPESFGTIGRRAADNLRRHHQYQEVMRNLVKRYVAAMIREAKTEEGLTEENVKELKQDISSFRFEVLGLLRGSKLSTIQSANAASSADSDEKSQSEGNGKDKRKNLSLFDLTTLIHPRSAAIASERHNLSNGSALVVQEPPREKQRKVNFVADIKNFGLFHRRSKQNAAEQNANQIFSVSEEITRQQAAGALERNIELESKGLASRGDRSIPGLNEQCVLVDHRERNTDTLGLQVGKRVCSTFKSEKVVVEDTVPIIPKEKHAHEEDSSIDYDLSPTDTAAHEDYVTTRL
TRPC4 block: blocks the mouse TRPC4 cation channel | Q9QUQ5 | HEK293 TRPC4beta/mu-opioid, DAMGO-evoked Fluo4 calcium flux; active compounds read low | B-score at 10 µM | hit rate 0.39% among 300,000 | AID 2247;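 active = B-score over 3 SD under the library average, no early fluorescence shift, positive overall ratio signal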
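test system = HEK293 cells with stable TRPC4beta plus mu-opioid receptor expression | detection = Fluo4 Ca2+ flux fluorescence | read-out = integrated fluorescence ratio relative to baseline, converted to per-well B score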
TRPC6 inh: mouse TRPC6 channel inhibition | Q61143 | HEK293-TRPC6, membrane potential dye, ACh-evoked depolarization; active compounds read low | B-score at 10 µM | hit rate 1.1% among 310,000 | AID 2553;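 active = B-score under library mean minus 3 SD, initial fluorescence not abnormally high, positive integrated signal ratio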;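 note: B-score derived from integrated fluorescence ratio over the kinetic read; more negative B-score means stronger inhibition of depolarization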
TRPC4 act: TRPC4 (mouse) channel activation; Q9QUQ5; hit rate 0.49% among 310,000; HEK293 TRPC4beta/mu-opioid, Fluo4 calcium fluorescence; active compounds read high; B-score at 10 µM;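 active = B-score above 5 SD of library B-scores, and initial fluorescence ratio not above library mean plus 5 SD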;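 note: positive B-score marks a calcium rise read as TRPC4 activation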
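System: HEK293 cells stably co-expressing mouse TRPC4beta and mu-opioid receptor; Schedule: Fluo4 dye loading 45 min at room temperature, 110 s recording; Detection: Fluo4 fluorescence, kinetic; Evaluation: B-scored integrated calcium fluorescence ratio; Controls: buffer (low) and maximal DAMGO (high).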
TRPC4 spec 2: second selectivity test of TRPC6 inhibitors: effect on mouse TRPC4; shares compounds with TRPC6 inh; HEK293 TRPC4/MOR, membrane potential dye fluorescence; channel activated by saturating DAMGO dose; inhibition, % at 10 µM; hit rate 42% among 920; AID 2776;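 active = compounds whose fluorescence signal differed from control wells by over 3 SD, either direction, in both duplicate plates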
TRPC4 spec: mouse TRPC4 off-target activity of TRPC6 inhibitors. HEK293 TRPC4/mu-opioid, membrane potential fluorescence. hit rate 61% among 920. activity change, negative = inhibition, % at 10 µM. shares compounds with TRPC6 inh;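 active = rise or fall in signal beyond 3 SD of buffer-only wells in both replicate plates, either sign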;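 note: integrated kinetic ratio of fluorescence range over baseline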
HEK293 MPD ctr 2-1: second check of TRPC6 inhibitor effects in parental HEK293 cells. shares compounds with TRPC6 inh. parental HEK293 membrane potential dye fluorescence; maximal acetylcholine challenge after compound addition. signal change vs control, % at 10 µM. hit rate 31% among 920;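 active = membrane potential signal moving either way by over 3 SD of the maximum-effect control, in both duplicate plates, meaning non-specific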
HEK293 MPD ctr-1: checks TRPC6 inhibitor effects in parental HEK293 cells; shares compounds with TRPC6 inh; parental HEK293 membrane potential dye fluorescence; membrane potential signal change, % at 10 µM; hit rate 60% among 920;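 active = membrane potential signal shifting up or down by more than 3 SD of buffer-only wells, on both duplicate plates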
HEK293 MPD ctr-2: checks TRPC6 modulator effects in parental HEK293 cells. shares compounds with TRPC6 inh. membrane potential dye fluorescence. membrane potential signal change, % at 10 µM. hit rate 51% among 2,400;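 active = membrane potential signal moves up or down beyond 5 SD from buffer-only wells, on both duplicate plates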
HEK293 MPD ctr 2-2: second counter-screen for TRPC6 modulators: effect in parental HEK293 cells. AID 488926. inhibition, % at 10 µM. membrane potential dye fluorescence; after compound, maximal acetylcholine stimulation. shares compounds with TRPC6 inh. hit rate 14% among 2,400;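 active = membrane potential signal drops by more than 5 SD from the mean control signal, in both duplicate plates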;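 note: plate controls were acetylcholine ECmax control wells for no effect and buffer only wells for full effect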
TRPC4 ctr mod: tests whether TRPC6 modulators also affect mouse TRPC4 | percent change from control (negative = decrease, positive = increase), % at 10 µM | shares compounds with TRPC6 inh | HEK293 TRPC4/mu-opioid, membrane potential fluorescence | hit rate 69% among 2,400;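 active = membrane potential signal moved up or down beyond 5 SD of buffer control wells, in both duplicate plates, actives on both sides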;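 note: plate controls were assay buffer wells for no effect and DAMGO maximal-effect wells for full effect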
TRPC4/MOR inh 2: second check of whether TRPC6 modulators also affect mouse TRPC4; shares compounds with TRPC6 inh; HEK293 TRPC4/mu-opioid, membrane potential dye fluorescence; stimulated with maximal-effect DAMGO; inhibition, % at 10 µM; hit rate 55% among 2,400; AID 488928;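 active = drop in membrane potential signal beyond 5 SD of the control wells in both duplicate plates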;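 note: TRPC4 counter screen for TRPC6 hits run under conditions tuned for TRPC6 not TRPC4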
TRPC6 block conf: confirmation of mouse TRPC6 inhibitors; HEK293-TRPC6, membrane potential dye, ACh-evoked depolarization; hit rate 43% among 3,300; inhibition, % at 10 µM; shares compounds with TRPC6 inh; AID 488960;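 active = fluorescence ratio falls more than 5 SD below the full-stimulation control mean, in both duplicate runs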;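 note: integrated fluorescence ratio of peak minus minimum over baseline after agonist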
TRPC6 act conf: mouse TRPC6 activator confirmation; HEK293-TRPC6 membrane potential dye fluorescence, FDSS; hit rate 11% among 2,800; AID 488961; activation, % at 10 µM; shares compounds with TRPC6 inh;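 active = ratio signal rise beyond 5 SD above unstimulated control wells' mean, seen in both duplicate runs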;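 note: plate controls were buffer EC0 wells for no effect and acetylcholine ECmax response for full effect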
Starred values were filed as active, the others as inactive; i = inactive; . = no result shown.

SMILES	TRPC6 act	TRPC4 PAM	TRPC4 block	TRPC6 inh	TRPC4 act	HEK293 MPD ctr-2	HEK293 MPD ctr 2-2	TRPC4 ctr mod	TRPC4/MOR inh 2	TRPC6 block conf	others
O=C(CCn1cccn1)N1CCCC(N2CCN(c3cccc(Cl)c3)CC2)C1 (stereo not drawn)	i	i	i	i	i	.	.	.	.	.
CS(=O)c1ccccc1-c1nc(-c2ccc(Cl)cc2)no1 (stereo not drawn)	i	i	i	i	i	.	.	.	.	.
O=C(Cn1cnc(S(=O)(=O)N2CCCCC2)c1)N1CCN(c2ccc([N+](=O)[O-])cc2)CC1	i	i	i	i	i	.	.	.	.	.
CC[N+](C)(C)CC/C=C1/c2ccccc2Sc2ccc(Cl)cc21	i	i	i	-8.8*	i	.	.	.	.	79%*	TRPC4 spec 2=i;TRPC4 spec=-11%*;HEK293 MPD ctr 2-1=i;HEK293 MPD ctr-1=i;TRPC6 act conf=i
COc1ccc(-c2nnc(CSc3nc4ccccc4c(=O)n3CC3CCCO3)o2)cc1OC (stereo not drawn)	i	i	i	i	i	.	.	.	.	.
CCOc1cc([N+](=O)[O-])c2nc(N)sc2c1	i	i	i	i	i	.	.	.	.	.
Cc1ccc(Nc2c(-c3ccccn3)nc3cc(C)ccn23)cc1	i	i	i	-5.5*	i	-134%*	i	-27%*	72%*	i	TRPC6 act conf=i
O=C(NCC(=O)N(c1ccc2c(c1)OCCO2)C(C(=O)NC1CCCC1)c1ccco1)c1ccco1 (stereo not drawn)	i	i	i	-7.7*	i	.	.	.	.	62%*	TRPC4 spec 2=i;TRPC4 spec=1.1%*;HEK293 MPD ctr 2-1=i;HEK293 MPD ctr-1=0.7%*
COCCNc1nc2nonc2nc1N1CCC(N(C)C)C1 (stereo not drawn)	i	i	i	-5.4*	i	i	i	i	i	i	TRPC6 act conf=i
CCCCSc1nc2[nH]ncc2c(=O)[nH]1	i	i	i	i	i	.	.	.	.	.
COc1ccc(C(=O)NC2CCCc3c2cnn3-c2cc(F)cc(F)c2)c(OC)c1OC (stereo not drawn)	i	i	i	i	i	.	.	.	.	.
CC(=O)CSc1nnc(-c2ccco2)n1-c1ccccc1	i	i	i	i	i	.	.	.	.	.
CCN(CC)c1ccc(C=C2C(=O)OC3(CCCCC3)OC2=O)cc1	59*	i	i	i	i	724%*	i	162%*	i	i	TRPC6 act conf=188%*
Cc1cc2c3c(ccc(C)c3n1)N=CN2c1ccccc1	i	i	i	-8.1*	i	-240%*	77%*	-46%*	66%*	52%*	TRPC6 act conf=i
COCCNC(=O)C(c1ccc(Cl)cc1)N(CCOC)C(=O)CCC(=O)Nc1nccs1 (stereo not drawn)	i	i	i	i	i	.	.	.	.	.

Bioassay records (PubChem BioAssay)
